From paper PMC3437190 (Chemistry & biology, 2012) come the findings set out here.

The Kd is the free concentration of one partner at which half of the binding sites on the other are occupied at equilibrium, for simple one-to-one binding. A low value points to a tighter complex.

Molecules are shown by their SMILES. Where two headings read alike, the source gives them in different places.

Experiment [1] concerns the target T1, StaC (Streptomyces sp. TP-A0274, UniProt A3KBE8).
T1 sequence (A3KBE8 1-545): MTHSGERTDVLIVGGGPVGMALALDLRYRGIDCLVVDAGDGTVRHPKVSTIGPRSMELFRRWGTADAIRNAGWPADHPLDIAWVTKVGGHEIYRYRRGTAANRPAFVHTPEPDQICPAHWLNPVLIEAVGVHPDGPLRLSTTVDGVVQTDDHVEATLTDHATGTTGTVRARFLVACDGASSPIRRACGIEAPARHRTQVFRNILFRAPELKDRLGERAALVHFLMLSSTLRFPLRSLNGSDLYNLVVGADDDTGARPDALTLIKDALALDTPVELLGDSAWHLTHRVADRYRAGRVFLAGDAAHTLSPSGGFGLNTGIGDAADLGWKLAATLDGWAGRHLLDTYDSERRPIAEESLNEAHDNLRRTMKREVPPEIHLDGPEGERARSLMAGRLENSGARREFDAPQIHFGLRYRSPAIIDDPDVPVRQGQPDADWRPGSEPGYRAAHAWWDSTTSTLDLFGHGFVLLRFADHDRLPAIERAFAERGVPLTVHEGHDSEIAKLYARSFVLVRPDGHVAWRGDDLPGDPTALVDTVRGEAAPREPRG
Description: Isothermal titration calorimetry of FAD with FAD-free. In kind it is binding. Put shortly:
(§1)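 Recombinant His-tagged protein was expressed in Rosetta 2 (DE3) pLysS E. coli without added riboflavin (0.1 mM IPTG, 21°C, ~20 h). It was Ni(II)-affinity purified and gel-filtered on Superdex-200. The protein isolates free of FAD, so no stripping step was used. Concentration by A280 using theoretical extinction coefficient. FAD titrated by MicroCal ITC, at least triplicate runs. Single-site Kb converted to Kd.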
Background: ITC needs no label: the signal is the heat of the interaction.

In experiment [2] the target is T2, InkE (Nonomuraea longicatena, UniProt Q27IF2).
T2 sequence (Q27IF2 1-525): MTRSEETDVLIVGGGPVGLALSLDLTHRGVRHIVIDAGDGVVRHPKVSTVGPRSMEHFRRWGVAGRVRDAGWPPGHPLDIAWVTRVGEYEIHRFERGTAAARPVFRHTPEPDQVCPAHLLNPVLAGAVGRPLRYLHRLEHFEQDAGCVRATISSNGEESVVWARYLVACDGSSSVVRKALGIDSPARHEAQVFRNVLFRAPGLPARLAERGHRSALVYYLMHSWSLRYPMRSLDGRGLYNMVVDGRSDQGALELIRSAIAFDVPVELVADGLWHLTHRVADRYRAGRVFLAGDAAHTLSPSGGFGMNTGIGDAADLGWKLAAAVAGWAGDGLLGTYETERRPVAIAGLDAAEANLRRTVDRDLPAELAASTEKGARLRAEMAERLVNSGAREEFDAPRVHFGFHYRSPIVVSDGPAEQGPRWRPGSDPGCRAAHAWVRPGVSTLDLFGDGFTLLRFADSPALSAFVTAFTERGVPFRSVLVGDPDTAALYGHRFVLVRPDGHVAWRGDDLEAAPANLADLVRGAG
The description is as above. In kind it is binding. The method in brief:
as §1

Experiment [3] concerns the target T3, RebC (Lentzea aerocolonigenes, UniProt Q8KI25).
T3 sequence (Q8KI25 1-529): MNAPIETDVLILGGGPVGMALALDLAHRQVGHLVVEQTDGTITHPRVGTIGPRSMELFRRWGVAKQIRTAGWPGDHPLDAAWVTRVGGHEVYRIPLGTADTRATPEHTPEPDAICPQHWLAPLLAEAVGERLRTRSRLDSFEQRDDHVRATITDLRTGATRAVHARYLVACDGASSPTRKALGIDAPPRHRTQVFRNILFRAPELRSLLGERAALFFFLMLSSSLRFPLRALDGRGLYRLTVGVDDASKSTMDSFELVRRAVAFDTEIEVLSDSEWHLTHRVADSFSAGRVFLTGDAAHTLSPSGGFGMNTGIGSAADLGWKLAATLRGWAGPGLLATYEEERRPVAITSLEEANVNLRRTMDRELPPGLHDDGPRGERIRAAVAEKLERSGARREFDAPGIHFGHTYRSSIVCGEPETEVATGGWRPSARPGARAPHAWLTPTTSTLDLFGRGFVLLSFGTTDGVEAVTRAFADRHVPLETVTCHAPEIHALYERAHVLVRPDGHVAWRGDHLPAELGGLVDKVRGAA
Put plainly: Isothermal titration calorimetry of FAD with FAD-free. In kind it is binding. The method in brief: (§2)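 Recombinant His-tagged protein was expressed in Rosetta 2 (DE3) pLysS E. coli (0.1 mM IPTG, 21°C, ~20 h) and captured on Ni(II) resin. Flavin was stripped on-column with 2 M KBr/2 M urea, then the protein was eluted with 200 mM imidazole and gel-filtered on Superdex-200. Concentration by A280 using theoretical extinction coefficient. FAD titrated by MicroCal ITC, at least triplicate runs. Single-site Kb converted to Kd.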

The target in experiment [4] is T4, AtmC (Actinomadura melliaura, UniProt Q0H2X3).
T4 sequence (Q0H2X3 1-534): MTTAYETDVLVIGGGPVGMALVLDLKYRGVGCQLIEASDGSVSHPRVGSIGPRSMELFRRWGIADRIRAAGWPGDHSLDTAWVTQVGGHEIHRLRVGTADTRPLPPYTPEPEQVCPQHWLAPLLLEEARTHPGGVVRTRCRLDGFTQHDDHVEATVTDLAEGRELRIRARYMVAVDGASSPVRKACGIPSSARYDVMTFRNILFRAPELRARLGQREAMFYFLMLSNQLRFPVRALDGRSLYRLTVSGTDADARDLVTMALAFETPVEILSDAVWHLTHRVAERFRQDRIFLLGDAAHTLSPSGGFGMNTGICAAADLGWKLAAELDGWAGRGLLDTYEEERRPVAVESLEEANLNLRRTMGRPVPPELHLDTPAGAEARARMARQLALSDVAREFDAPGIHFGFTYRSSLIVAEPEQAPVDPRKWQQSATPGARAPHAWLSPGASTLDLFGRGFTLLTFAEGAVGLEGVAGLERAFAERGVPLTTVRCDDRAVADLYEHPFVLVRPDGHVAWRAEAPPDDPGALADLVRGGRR
The description is as above. Type of experiment: binding. The method in brief: as §2

The target in experiment [5] is RebC-10x (Lentzea aerocolonigenes, UniProt Q8KI25, A231S/E36D/F216V/G48S/Q117A/Q37A/R239N/R46K/T241V/T38G). Put plainly: Isothermal titration calorimetry of FAD with FAD-free. Type of experiment: binding.
The target in experiment [6] is T3, RebC. Type of experiment: binding. Put shortly: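 Control ITC on RebC purified by Ni(II) affinity and Superdex-200 without the KBr/urea wash, retaining ~68% bound FAD. It tests fitting of partially occupied protein, since the fitting software assumes no ligand in the cell before the first injection. FAD titrated, at least triplicate runs. Single-site Kb converted to Kd.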

The test system of experiment [7] is StaC-10x. Put plainly: Isothermal titration calorimetry, FAD binding to StaC-10x. As to conditions: StaC-10x versus RebC. The method in brief: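 It was used as isolated at ~33% FAD occupancy, because on-column KBr/urea stripping left the protein non-elutable. Concentration by BioRad protein assay against BSA standard. FAD titrated by ITC, two runs. Single-site Kb converted to an approximate Kd.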

As to `Cc1cc2nc3c(=O)[nH]c(=O)nc-3n(C[C@H](O)[C@H](O)[C@H](O)COP(=O)(O)OP(=O)(O)OC[C@H]3O[C@@H](n4cnc5c(N)ncnc54)[C@H](O)[C@@H]3O)c2cc1C` [FAD, flavin adenine dinucleotide], the Kd in experiment [1] came out at 15 µM; in experiment [2], 59 µM; in experiment [3], 20 ± 12 nM; in experiment [4] it was 73 ± 28 nM; in experiment [5], 600 ± 55 nM; in experiment [6] it was 31 nM.
For `Cc1cc2nc3c(=O)[nH]c(=O)nc-3n(C[C@H](O)[C@H](O)[C@H](O)COP(=O)(O)OP(=O)(O)OC[C@H]3O[C@@H](n4cnc5c(N)ncnc54)[C@H](O)[C@@H]3O)c2cc1C` [FAD], the “FAD binding weaker than RebC” value in experiment [7] is on record as 30 fold.
